Values after ≈ are worked out from the molar mass of the structure shown.
What was measured:
[1] = Cytotoxicity against human MRC5 cells assessed as reduction in cell viability by MTT assay; format: cell-based
Outline: (§1)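 Viability read by the standard formazan (MTT) method. CC50 is the concentration giving a 50% decrease in cell viability, reported in µM as CC50±SD.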

[2] = tested on: Mycobacterium tuberculosis; experiment: Antitubercular activity against Mycobacterium tuberculosis H37Ra assessed as bacterial growth inhibition at 50 to 100 ug/ml by MABA relative to control; format: functional
[3] = tested on: Mycobacterium tuberculosis; experiment: Antitubercular activity against Mycobacterium tuberculosis H37Ra assessed as bacterial growth inhibition by MABA; format: functional
Outline: (§2)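 Whole-cell growth inhibition of Mycobacterium bovis and M. tuberculosis H37Ra, read quantitatively by Microplate Alamar Blue Assay (alamar blue reagent). Compounds were tested across 1 to 100 µg/ml. Activity was expressed as MIC50 (µg/ml) from this concentration series.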

[4] = Cytotoxicity against African green monkey Vero cells assessed as reduction in cell viability by MTT assay; format: cell-based; details: chlorocebus sabaeus; outline: as §1
[5] = Cytotoxicity against human A549 cells assessed as reduction in cell viability by MTT assay; format: cell-based; outline: as §1
[6] = tested on: Mycobacterium tuberculosis; experiment: Antitubercular activity against Mycobacterium tuberculosis H37Ra assessed as bacterial growth inhibition at 1 to 5 ug/ml by MABA relative to control; format: functional
[7] = tested on: Mycobacterium tuberculosis; experiment: Antitubercular activity against Mycobacterium tuberculosis H37Ra assessed as bacterial growth inhibition at 100 ug/ml by MABA relative to control; format: functional; details: read-out: GI
[8] = tested on: Mycobacterium tuberculosis; experiment: Antitubercular activity against Mycobacterium tuberculosis H37Ra assessed as bacterial growth inhibition by MABA relative to control; format: functional; outline: as §2
[9] = tested on: Mycobacterium tuberculosis; experiment: Antitubercular activity against Mycobacterium tuberculosis H37Ra assessed as bacterial growth inhibition at 10 ug/ml by MABA relative to control; format: functional; details: read-out: GI
[10] = tested on: Mycobacterium tuberculosis; experiment: Antitubercular activity against Mycobacterium tuberculosis H37Ra assessed as bacterial growth inhibition at 50 ug/ml by MABA relative to control; format: functional; details: read-out: GI
[11] = tested on: Mycobacterium tuberculosis; experiment: Antitubercular activity against Mycobacterium tuberculosis H37Ra assessed as bacterial growth inhibition at 25 ug/ml by MABA relative to control; format: functional; details: read-out: GI
[12] = tested on: Mycobacterium tuberculosis; experiment: Antitubercular activity against Mycobacterium tuberculosis H37Ra assessed as bacterial growth inhibition at 5 ug/ml by MABA relative to control; format: functional; details: read-out: GI
[13] = tested on: Mycobacterium tuberculosis; experiment: Antitubercular activity against Mycobacterium tuberculosis H37Ra assessed as bacterial growth inhibition at 1 ug/ml by MABA relative to control; format: functional; details: read-out: GI

| Compound | CC50 [1] [µM] | growth inhibition (GI) [2] [%] | MIC50 [3] [µg/mL] | CC50 [4] [µM] | CC50 [5] [µM] | growth inhibition (GI) [6] [%] | inhibition of growth at 100 µg/mL [7] [%] | growth inhibition (GI) [8] [%] | inhibition of growth at 10 µg/mL [9] [%] | inhibition of growth at 50 µg/mL [10] [%] | inhibition of growth at 25 µg/mL [11] [%] | inhibition of growth at 5 µg/mL [12] [%] | inhibition of growth at 1 µg/mL [13] [%] |
| --- | --- | --- | --- | --- | --- | --- | --- | --- | --- | --- | --- | --- | --- |
| O=c1[nH]cc(C#Cc2ccccc2)c(=O)[nH]1 | 75.1 | 90 | 18.2 (≈ 85.8 µM) | 254 | 248 |  |  |  |  |  |  |  |  |
| O=c1[nH]cc(C#CC2CCCCC2)c(=O)[nH]1 | 62.8 |  | 2.8 (≈ 12.8 µM) | 247 | 245 | 50 | 90 |  |  |  |  |  |  |
| CCCCCCC#Cc1c[nH]c(=O)[nH]c1=O | 94.9 |  |  | 250 | 249 |  |  | 0 |  |  |  |  |  |
| O=c1[nH]c(=O)n([C@@H]2O[C@H](CO)[C@@H](O)[C@H]2O)cc1C#CC1CC1 | 24.2 |  |  | 133 | 115 | 50 | 90 |  | 70 |  |  |  |  |
| CCCCCCC#Cc1cn([C@@H]2O[C@H](CO)[C@@H](O)[C@H]2O)c(=O)[nH]c1=O | 15.7 |  | < 50 | 111 | 87.2 |  | 90 |  | 0 |  |  |  |  |
| CC#Cc1c[nH]c(=O)[nH]c1=O | 117 |  |  | 262 | 256 |  |  | 0 |  |  |  |  |  |
| CCC#Cc1c[nH]c(=O)[nH]c1=O | 120 |  |  | 263 | 253 |  |  | 0 |  |  |  |  |  |
| O=c1[nH]c(=O)n([C@@H]2O[C@H](CO)[C@@H](O)[C@H]2O)cc1C#CC(O)c1ccccc1 (stereo not given in full) | 0.9 |  | 1.1 (≈ 2.94 µM) | 65.4 | 34.2 | 100 |  |  |  |  |  |  |  |
| CCCCC#Cc1c[nH]c(=O)[nH]c1=O | 113 |  |  | 253 | 250 |  |  | 0 |  |  |  |  |  |
| O=c1[nH]cc(C#CC2CC2)c(=O)[nH]1 | 101 |  | 5.2 (≈ 29.5 µM) | 252 | 251 |  | 90 |  |  | 70 |  |  |  |
| O=c1[nH]c(=O)n([C@@H]2O[C@H](CO)[C@@H](O)[C@H]2O)cc1C#Cc1ccccc1 | 1.2 | 90 | 3.2 (≈ 9.29 µM) | 78.4 | 42.5 | 50 |  |  | 70 |  |  |  |  |
| CCCCC#Cc1cn([C@@H]2O[C@H](CO)[C@@H](O)[C@H]2O)c(=O)[nH]c1=O | 11.6 |  | 50 (≈ 154 µM) | 103 | 83.2 |  | 90 |  | 10 | 50 |  |  |  |
| C[Si](C)(C)C#Cc1c[nH]c(=O)[nH]c1=O | 124 |  | 100 (≈ 480 µM) | 270 | 268 |  | 50 |  |  |  |  |  |  |
| O=c1[nH]cc(C#CC(O)c2ccccc2)c(=O)[nH]1 (stereo not given) | 38.4 | 90 | 2.9 (≈ 12 µM) | 242 | 237 | 50 |  |  | 75 |  |  |  |  |
| O=c1[nH]c(=O)n([C@@H]2O[C@H](CO)[C@@H](O)[C@H]2O)cc1C#CC1CCCCC1 | 36.8 |  | 18.9 (≈ 53.9 µM) | 148 | 127 | 10 |  |  |  | 70 | 55 |  |  |
| N[C@@H]1CONC1=O [CYCLOSERINE] |  |  | 5.2 (≈ 50.9 µM) |  |  |  |  |  | 67 |  |  | 50 |  |
| NNC(=O)c1ccncc1 [ISONIAZID] |  |  | 0.8 (≈ 5.83 µM) |  |  |  |  |  |  |  |  |  | 100 |
| CO[C@H]1/C=C/O[C@@]2(C)Oc3c(C)c(O)c4c(O)c(c(/C=N/N5CCN(C)CC5)c(O)c4c3C2=O)NC(=O)/C(C)=C\C=C\[C@H](C)[C@H](O)[C@@H](C)[C@@H](O)[C@@H](C)[C@H](OC(C)=O)[C@@H]1C [RIFAMPIN] |  |  | 0.7 (≈ 0.851 µM) |  |  |  |  |  |  |  |  |  | 100 |
